The subject of assay [1] is HCT-116. In words: Cytotoxicity against human HCT116 cells after 4 days by WST-1 assay. It counts as cell-based. The settings on record: HCT-116, 96 h. The method in brief: (§1)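 Cells cultured in DMEM with 10% fetal calf serum. Seeded at 3000 cells/well, treated 24 h later with 9 concentrations from 100 nM to 100 µM, 8 replicates each. Viability read by WST-1 after 4 days of treatment. IC50 derived by curve fitting.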
(In general: Tetrazolium assays rely on reduction of a dye to a coloured formazan, in cell work by metabolically active cells.)

Assay [2] in a line: Cytotoxicity against human GM637 cells after 4 days by WST-1 assay. To be noted: GM637, 96 h. Type of assay: cell-based. The method in brief:
as §1

For assay [3], the system named is Mycobacterium tuberculosis. Nature of the assay: Antimicrobial activity against Mycobacterium tuberculosis H37Rv after 21 days by micro-broth dilution method. Type of assay: functional. To be noted: 504 h. Background: In broth dilution the organism is exposed to a series of concentrations in liquid medium.

In general, IC50 refers to the concentration that inhibits the measured activity by half. Low readings indicate inhibition by little substance, high ones a need for much substance. A word on the MIC: it is the lowest concentration found to suppress growth. The low end stands for inhibition by little substance, the high end for a need for much substance.

In brackets after ≈: the same amount, converted by molar mass.

Turning to `O=C1CC(Sc2nc[nH]n2)C(=O)N1c1ccccc1` (stereo not drawn), the IC50 came out at 17 µM in assay [1] and 15 µM in assay [2]. In assay [3], this compound returned an MIC of 18.2 µM (≈ 4.99 µg/mL).

Turning to `O=C(c1ccc2[nH]ccc2c1)N1CCN(C2c3ccccc3-c3ccccc32)CC1`, the MIC in assay [3] is > 318 µM.

Turning to `COc1ccc(N2C(=O)CC(Sc3nnc[nH]3)C2=O)cc1` (stereo not drawn), the minimal inhibitory concentration (MIC) in assay [3] stood at 16.4 µM (≈ 4.99 µg/mL).

For `O=C1CC(N2CCN(C3c4ccccc4-c4ccccc43)CC2)C(=O)N1c1ccccc1` (stereo not drawn), the 50% inhibitory concentration (IC50) in assay [1] and in assay [2] was > 100 µM throughout. Also, the minimum inhibitory concentration (MIC) in assay [3] is 94.4 µM (≈ 40 µg/mL).

For `O=C1CC(N2CCN(C3c4ccccc4-c4ccccc43)CC2)C(=O)N1Cc1ccccc1` (stereo not drawn), it took 91.4 µM (≈ 40 µg/mL) to inhibit growth in assay [3] (MIC).

In the case of `O=C1CC(N2CCc3ccccc3C2)C(=O)N1c1ccccc1` (stereo not drawn), the half-inhibitory concentration (IC50) in assay [1] and in assay [2] was > 100 µM each time. It took 8.2 µM (≈ 2.51 µg/mL) to inhibit growth in assay [3] (MIC).

On to `O=C1CC(N2CCc3ccccc3C2)C(=O)N1Cc1ccccc1` (stereo not drawn), for which the IC50 in assay [1] and in assay [2] was > 100 µM throughout. The same compound yielded a minimum inhibitory concentration (MIC) in assay [3] of 31.2 µM (≈ 10 µg/mL).

Take `O=C1CC(n2ccnc2)C(=O)N1c1ccccc1` (stereo not drawn): the IC50 in assay [1] and in assay [2] was > 100 µM in each case. Besides, in assay [3], it took 82.9 µM (≈ 20 µg/mL) to inhibit growth (MIC).

`COc1ccc(N2C(=O)CC(n3ccnc3)C2=O)cc1` (stereo not drawn): in assay [3], the minimal inhibitory concentration (MIC) was 55.3 µM (≈ 15 µg/mL).

For `O=C1CC(c2c(-c3ccccc3)cc3ccccn23)C(=O)N1c1ccccc1` (stereo not drawn), the concentration for half-maximal inhibition (IC50) in assay [1] and in assay [2] was > 100 µM each time. In assay [3], this compound returned a minimum inhibitory concentration (MIC) of 109 µM (≈ 40 µg/mL).

Regarding `O=C1CC(c2c(-c3ccccc3)cc3ccccn23)C(=O)N1Cc1ccccc1` (stereo not drawn), the MIC in assay [3] was 52.6 µM (≈ 20 µg/mL).

Regarding `O=C1CC(c2c3c([N+](=O)[O-])cc([N+](=O)[O-])cc3c3ccccn23)C(=O)N1c1ccccc1` (stereo not drawn), the IC50 in assay [1] and in assay [2] was > 100 µM throughout. This compound also registered a minimum inhibitory concentration (MIC) in assay [3] of 46.5 µM (≈ 20 µg/mL).

Compound `NNC(=O)c1ccncc1` [ISONIAZID] showed an MIC in assay [3] of 0.4 µM (≈ 0.0549 µg/mL).

In assay [3], `Oc1cc(Cl)ccc1Oc1ccc(Cl)cc1Cl` [TRICLOSAN] returned an MIC of 34.5 µM (≈ 9.99 µg/mL). Against the preceding compound, the MIC is about 86-fold higher.

The record behind these values is ChEMBL document CHEMBL3098007, “Synthesis of 3-heteryl substituted pyrrolidine-2,5-diones via catalytic Michael reaction and evaluation of their inhibitory activity against InhA and Mycobacterium tuberculosis” (Eur J Med Chem, 2014).
